Assay results of several laboratories.
Target: BMP-2-inducible protein kinase (BMP2K, Homo sapiens, UniProt Q9NSY1)

The remaining binding of C[C@]1(O)CCCN(c2nc(Nc3ccc(S(=O)(=O)N[C@H]4CC[C@H](CN5CCN(c6ccc(C7CCC(=O)NC7=O)cc6F)CC5)CC4)cc3Cl)ncc2C(F)(F)F)C1 (some centres unmarked) is reported as 99% (binding, competition with immobilised ligand; 1 µM).
The remaining signal of C[C@H]1CC[C@H](n2c3cnccc3c3cnc(Nc4ccc5c(n4)CCN(C(=O)CO)C5)nc32)CC1 is reported as 17% (cell-free assay; 1 µM).
The remaining binding of COc1ccc2oc(-c3ccc4nc(N)oc4c3)c/c(=N\c3ccccc3NC(=O)CCN)c2c1 is reported as 105% (binding; 1 µM).
The inhibition of CC#CC(=O)N1CCC[C@H]1c1nc(-c2ccc(C(=O)Nc3ccccn3)cc2)c2c(N)nccn12 is reported as 26% (enzyme activity, inhibitor; 1 µM).
CCCCC(=O)Nc1ccc(-c2ccc3ncn(CCC)c(=O)c3c2)cn1 gave a remaining binding of 98% (binding, competition with immobilised ligand; 0.5 µM).
C=CC(=O)N1CCC[C@@H](n2nc(-c3ccc(Oc4ccccc4)cc3)c3c(N)ncnc32)C1 has an inhibition of 17% (enzyme activity, inhibitor; 1 µM).
The remaining binding of CNS(=O)(=O)c1ccc(Nc2ncc(C(F)(F)F)c(N3CCC[C@](C)(O)C3)n2)c(C)c1 is reported as 79% (binding, competition with immobilised ligand; 1 µM).
For COc1ccc2[nH]c3c4[nH]c5ccc(OC)cc5c4c4c(c3c2c1)C(=O)NC4=O, the remaining binding was 76% (binding; 1 µM).
